Source: ChEMBL document CHEMBL4513216, “Probing the Open Global Health Chemical Diversity Library for Multistage-Active Starting Points for Next-Generation Antimalarials” (ACS Infect Dis, 2020)

Assay: Toxicity liver stage against HepG2, at 10uM
Format: cell-based
Design: test concentration 10 uM, cell line HepG2-A16-CD81EGFP
Details: human, HepG2-A16-CD81EGFP cells; read-out: INHIBITION
Procedure, shortened: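 Uninfected HepG2-A16-CD81EGFP cells, 3 × 10^3 per well, 1536-well, plated on prespotted compound at 10 μM final, parasite-free screening media added to match infected plates; puromycin 10 μM positive, DMSO 0.5% negative; run in parallel with 48 h PbLuc assay at 37 °C, 5% CO2; viability by CellTiter-Glo luminescence, normalized to controls.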

Structure (SMILES)	cytotoxicity at 10 µM [%]
CCC(NC(=O)CNC(=O)OC)c1cc(F)ccc1F (stereo unspecified)	-5.03
CNC(=O)c1cnc(C=Cc2ccc(O)c(OC)c2)s1	0.23
O=C(NCCc1ccc(Cl)s1)N1CCS(=O)(=O)CC1	1.92
Cc1noc(C)c1C(=O)N1CCCCC1c1cc(C)n2ccnc2n1 (stereo unspecified)	15.8
C[C@@H]1CN(c2nc(N)nc3c2CCC3)CC[C@@]1(O)C1CCC1	36.9
NC(=O)NCC(=O)N1C[C@@H]2CC[C@H]1CN(Cc1ccccc1)C2	-13.4
CCC(C)(CCO)NC(=O)c1ccon1 (stereo unspecified)	4.13
OCC(O)CSCc1cn(-c2ccc(Cl)c(Cl)c2)nn1 (stereo unspecified)	8.55
COCCCNc1nccc(-c2c[nH][nH]c2=O)n1	7.46
CC(C)c1cc(CNC(=O)NCc2cccc(N3CC=CC3)c2)on1	9.99
CCc1ccc(NC(=O)C2OC(c3cccs3)=NN2C(C)=O)cc1 (stereo unspecified)	4.64
O=C(C1CCOCC1)N1CC[C@@H]2[C@H]1CCC(=O)N2c1ccccc1	5.5
Cc1noc(C)c1-c1cncc(CC2CCN(C(=O)c3cc[nH]n3)C2)n1 (stereo unspecified)	-17.4
CCN(CC1CCOC1)C(=O)c1ccn(-c2ccc(OC)cc2)n1 (stereo unspecified)	-4.19
Cc1cc(CN2CCN(C(=O)NC(C)c3cccs3)CC2)on1 (stereo unspecified)	-7.72
O=C(O)c1cncc(Cc2ccc(F)cc2)c1	2.39
O=C(Cn1cc(C(=O)O)cn1)Nc1c(Cl)cccc1Cl	1.57
CCc1ncc(CN2CCN(c3cc(NC4CC4)nc(N)n3)CC2)cn1	-3.44
O=C(Nc1ccc(F)cc1)C1CNCCN1C(=O)CCc1cccnc1 (stereo unspecified)	2.06
CC(=O)c1cccc(-c2c[nH]c(C)n2)c1	-0.916
CCn1cc(C(=O)NCc2cccnc2N(C)Cc2ccccc2)cn1	1.18
Cc1cc(C)n(CC2CN(CC(=O)NC3(C#N)CCCC3)CCO2)n1 (stereo unspecified)	-2.49
O=C1CO[C@H]2CN(S(=O)(=O)c3ccccc3)C[C@H]2N1Cc1ccccn1	-1.11

Structure (SMILES)	cytotoxicity at 10 µM [%]
CCc1nnc(SC2CCCN(c3cnn(C)c3)C2=O)n1C (stereo unspecified)	2.68
CC(=O)Nc1cccc([C@H]2C[C@@H](NC(C)=O)CCO2)c1	-0.825
CC(O)CN1CCN(C(=O)c2ccn(-c3ccc(F)cc3)n2)CC1 (stereo unspecified)	-6.11
Cc1ccccc1CCC1CCCN(Cc2nnc(-c3ccco3)o2)C1 (stereo unspecified)	-116
CCOc1cccc2c1OCC(C(=O)NS(=O)(=O)c1ccc(C)s1)=C2	-9.02
CCCNC(=O)Cn1nc(C)c2cnn(C(C)(C)C)c2c1=O	-3.57
CC(C)NC(=O)C1CN(Cc2cccs2)Cc2ccnn2C1 (stereo unspecified)	-1.89
c1ccc(-n2cc(CNCC3CCCN3c3cccnn3)cn2)cc1 (stereo unspecified)	-8.85
COc1c(CNC(c2ccccc2)c2ccc(F)cc2)c(C)nn1C (stereo unspecified)	-5.16
Cc1cc(CN2CCC3(CC2)C(=O)NCCN3CC2CC2)oc1C	-67.5
Cn1ccc2c(ccn2CC(=O)Nc2ccc(Br)cc2)c1=O	10.4
N#Cc1nccnc1N1CCC(Cc2ccccc2)C1 (stereo unspecified)	-8.68
CCNc1ncc(CN2CCOC(Cc3cccc(OC)c3)C2)cn1 (stereo unspecified)	0.583
CCc1nc(CN2CCCC(NCc3cnc(C)s3)C2)no1 (stereo unspecified)	-9.26
Cc1nc(N2CCC(C(O)c3nccn3C)CC2)c2sccc2n1 (stereo unspecified)	-19.5
COc1ccc(-n2ncc3c2NC(=O)CSC3C(C)C)cc1 (stereo unspecified)	17.4
C[C@@H]1CN(CC(=O)NCc2ccccn2)C[C@]1(C)O	-5.68
CN(C)c1ncncc1NC(=O)Cc1c[nH]c2ccc(F)cc12	-9.74
CC(C)N1CCO[C@H]2CN(S(=O)(=O)c3ccc(C#N)cc3)C[C@H]21	7.55
O=S(=O)(c1ccc(F)cc1)N1CCCn2cnc(CN3CCCC3)c2C1	7.78
CN1C(=O)CC(C(=O)O)C12CCN(c1ccc3ccccc3n1)CC2 (stereo unspecified)	1.21
CN(C)C(=O)N1C[C@@H]2CC[C@H]1CN(C1Cc3ccccc3C1)C2	-0.581
NCc1cnc(Nc2ccccc2)nc1	8.55

Structure (SMILES)	cytotoxicity at 10 µM [%]
CCN(CC)CCSc1ncnc2[nH]ncc12	-4.44
CCN1CC(C(=O)N(C)Cc2cc3cc(F)ccc3[nH]2)CC1=O (stereo unspecified)	0.782
Cc1cc(C2CCCN(C(=O)COc3ccccc3F)C2)n[nH]1 (stereo unspecified)	7.45
O=C(C1CCOCC1)N1C[C@@H]2[C@@H](C1)OCC(=O)N2CC1CC1	2.29
CC(C)n1nnc(CC(=O)NCC2(c3cccc(F)c3)CCCC2)n1	4.5
Cc1ncsc1C(=O)Nc1cccc(OCC(F)F)n1	-1.4
CN1C[C@@H](N)C[C@H]1C(=O)N1CCC(Cc2ccc(F)cc2)CC1	-21.2
Cc1n[nH]cc1C(=O)N1CCCC1c1cc[nH]n1 (stereo unspecified)	-23.1
Cc1cccnc1CN1CCOC(Cc2cccc3ccccc23)C1 (stereo unspecified)	-2.43
CCS(=O)(=O)c1ccc(N2CCC(NC(C)=O)CC2)cc1	10.6
CC1CN(C)CCN1C(=O)Nc1nc(-c2cccn2C)cs1 (stereo unspecified)	-2.38
CC(C)[C@H](N)C(=O)N1CCCC(C2=Nc3ccccc3S(=O)(=O)N2)C1 (stereo partly specified)	7.96
Cc1ccc(-c2cc(CNc3ncnc4c3CCNCC4)no2)cc1	13
CC(C)CN1CCN(C(=O)CCn2cccn2)CC1	-5.45
Cc1noc([C@H]2COC[C@H]3CN(C(=O)Cc4ccccc4F)C[C@H]32)n1	-8.52
N#Cc1ccc(CN2C[C@@H](F)[C@@H](OCc3nc4cnccc4[nH]3)C2)cc1	-3.67
CCOCC1c2c(ncn2C)CCN1C(=O)c1cnc(C)cn1 (stereo unspecified)	-108
COc1cccc(-n2cc3[nH]c(=O)n(Cc4cccc(F)c4)n3c2=O)c1	0.647
COc1ccccc1N1CCN(C(=O)CCn2nnnc2C)CC1(C)C	6.48
CCNC(=O)c1ccoc1CN1c2ccccc2CC1C (stereo unspecified)	-10.2
Cc1nccc(-c2ccccc2)c1C(=O)N1CCC2(CCCO2)CC1	2.34
O=C(CN1CCCS1(=O)=O)Nc1ccc(OC(F)F)cc1	1.34
Cc1cnn(CC2CCCCN2C(=O)Cc2c(C)noc2Cl)c1 (stereo unspecified)	-5.43

Structure (SMILES)	cytotoxicity at 10 µM [%]
Cc1cc(NCc2ccc(O)cc2)n2nc(C)cc2n1	-0.881
CCOCC1CN(C)Cc2cnn(CC3CCCC3)c21 (stereo unspecified)	-9.7
COc1c(Br)c(C(=O)NC2CC2)nn1C	3.18
COCC(Nc1ncnc2sc(C)c(C)c12)c1ccnn1C (stereo unspecified)	-4.53
COc1cc(CNCC(O)c2ccccc2F)cc2c1OCO2 (stereo unspecified)	-5.53
CCCN(CCC)S(=O)(=O)N(C)Cc1ccncc1	12.2
O=C1CC[C@@H](CN(Cc2ccncc2)Cc2nc(CC3CC3)no2)N1	3.86
c1cncc(CN2CCn3cc(CN4CCCCC4)nc3C2)c1	-102
O=C(Cn1cc(C(=O)O)ccc1=O)Nc1cc(F)ccc1F	0.687
CCc1cc(NCCCc2nc(C)no2)nc(-c2ccncc2)n1	2.63
Cc1nc2n(n1)CC(Nc1cc(C(F)(F)F)nc3ncnn13)CC2 (stereo unspecified)	-1.27
CC1COCCN1Cc1nc(-c2ccc(Br)s2)no1 (stereo unspecified)	-2.45
CCS(=O)(=O)NCc1cc(Br)c(OC)c(OC)c1	-6.83
Cc1cccc2cc(CN3CCCN4CCC[C@H]4C3)c(=O)[nH]c12	2.67
NC(CNS(=O)(=O)Cc1cccc2cccnc12)c1ccccc1 (stereo unspecified)	-5.39
CC(C)NS(=O)(=O)c1cc(C(=O)O)cc(-c2ccccc2F)c1	-7.56
COCCNc1ccc(CNC(=O)Nc2cn[nH]c2)cc1	-2.68
CCC(=O)Nc1ccc2c(ccn2CCOC)c1	3.54
CCc1cccc(OCCn2cccc(C#N)c2=O)c1	9.04
CC(C)CCC(=O)N1CCC2(CC1)OCCO2	-0.457
O=C(Cc1ccc(Br)s1)NCC(=O)Nc1cn[nH]c1	2.06
Cc1noc(C(C)N2CCN(CCN3CCCC3=O)CC2)n1 (stereo unspecified)	-13.4
Cc1occc1C(=O)N1CCO[C@H]2[C@H](OCc3cccnc3)CC[C@@H]21	4.84

Structure (SMILES)	cytotoxicity at 10 µM [%]
Cc1ccc(CNC(C)c2cc(F)ccc2N2CCN(C)CC2)o1 (stereo unspecified)	0.513
Cc1cc(C(=O)NCc2ccc(N3CCCC(C(N)=O)C3)cc2)[nH]n1 (stereo unspecified)	4.23
CCN1CCCc2cc(CN3CCc4c(nc(C)[nH]c4=O)C3)ccc21	-1.02
CCC[C@H]1CN(c2cncc(C(=O)N(C)C)n2)C[C@@H]1N(C)C	-7.83
CCCC(=O)NCc1cc(Br)c(OC)c(OC)c1	1.11
Cc1nc(CNC(C)c2cccc(N3CCCC3=O)c2)cs1 (stereo unspecified)	5.01
CCC[C@@H]1CN(C(=O)c2conc2-c2ccccc2)C[C@H]1N(C)C	2.29
CC(C)C(=O)Nc1ncn(Cc2cccc(Br)c2)n1	-9.95
CCn1nnc2c1C(COC)CN(Cc1cccs1)C2 (stereo unspecified)	-16.5
O=C(Nc1cnn(CCN2CCOCC2)c1)c1cc(F)ccc1F	-8.8
CN(CCc1ccncc1)c1cnn(C)c(=O)c1Br	-5.44
Cc1cc(N2C[C@H](NC(=O)C3(C#N)CCOCC3)[C@@H](C(C)C)C2)ccn1	-4.1
O=C(CCC(=O)c1ccccc1)NC1(C(=O)NCC2CC2)CCCC1	2.26
CC(=O)Nc1nc(C2CCN(C(=O)c3cncs3)CC2)cs1	-8.91
CCCN1C[C@@H]2CC[C@H]1CN(C(=O)c1ccc(N(C)CCO)cc1)C2	-6.47
O=C(CC1CCCCC1)N1C[C@@H]2CC[C@H]1CN(Cc1cccnc1)C2	-0.662
C=C(C)COc1ccccc1NC(=O)N1CCCCC1CO (stereo unspecified)	-8.06
CC(=O)N1CCCN(C(=O)c2cnn(-c3ccccc3Cl)c2)CC1	-11.4
Cc1cnccc1CN(C)Cc1c[nH]nc1-c1ccc(F)cc1F	-5.93
